The values below come from ChEMBL document CHEMBL4414566, “Cytotoxicity and Anti-inflammatory Properties of Apigenin-Derived Isolaxifolin” (J Nat Prod, 2019).

Data set [1] relates to RAW264.7. Put plainly: Antiinflammatory activity in mouse RAW264.7 cells assessed as inhibition LPS-induced NO production at 254.8 uM measured after 24 hrs by griess reagent based assay. Format: functional, cell-based. In a few lines: (§1)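 Murine RAW 264.7 macrophages, 1 × 10^5/well, 4 h settling, then LPS (1.0 μg/mL) for 24 h. Medium was swapped for test solutions (0.8–3.1 μM or 2.3–9.2 μM), or DXM 254.8 μM as positive control, for another 24 h. Secreted NO was measured by Griess assay; TNF-α and IL-6 by ELISA. Run in triplicate, mean ± SD.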

Data set [2] relates to MDA-MB-231. Nature of the data set: Antiproliferative activity against human MDA-MB-231 cells assessed as viable cells at 40 uM incubated for 48 hrs by trypan blue dye exclusion test relative to control. The data set is classed as functional. As to conditions: MDA-MB-231, 48 h, read-out: Activity.
In data set [3] the test system is RAW264.7. Nature of the data set: Antiinflammatory activity in mouse RAW264.7 cells assessed as reduction in LPS-induced IL6 production preincubated with LPS for 24 hrs followed by compound addition and measured after 24 hrs by ELISA. Format: functional, cell-based. In a few lines:
as §1

Data set [4] concerns RAW264.7. Nature of the data set: Antiinflammatory activity in mouse RAW264.7 cells assessed as reduction in LPS-induced TNFalpha production preincubated with LPS for 24 hrs followed by compound addition and measured after 24 hrs by ELISA. The data set is classed as functional, cell-based. In a few lines:
as §1

The test system of data set [5] is RAW264.7. Put plainly: Antiinflammatory activity in mouse RAW264.7 cells assessed as inhibition of LPS-induced NO production measured after 24 hrs by griess reagent based assay. The data set is classed as functional, cell-based. In a few lines: as §1
A short description of data set [6]: Cytotoxicity against mouse RAW264.7 cells assessed as reduction in cell viability incubated for 24 hrs by MTT assay. Format: cell-based. As to conditions: read-out: MNCC. In short, it runs like this:
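MTT viability assay: RAW 264.7 cells seeded at 2.5 × 10^4 cells/well, cultured 12 h, then given five concentrations from serial dilution (up to 6.2 or 9.2 μM; final DMSO <1%) for 24 h. Viability was calculated relative to untreated blank control; n = 3, mean ± SD.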

The test system of data set [7] is MDA-MB-231. Put plainly: Induction of mitochondrial membrane potential loss in human MDA-MB-231 cells incubated for 48 hrs by JC1 staining based flow cytometric analysis. Format: functional, cell-based. In a few lines:
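MDA-MB-231 cells in DMEM/10% FBS exposed 48 h to 0, 8.6, 12.4 or 17.3 μM. Harvested cells stained with JC-1 for 15 min in the dark, then analysed by flow cytometry. Excitation 488 nm; green emission read at 525 nm, red at 590 nm. Output given as percent green-to-red fluorescence intensity ratio. Triplicate, mean ± SD.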

Data set [8] deals with MDA-MB-231. Put plainly: Induction of apoptosis in human MDA-MB-231 cells assessed as increase in nuclear chromatin condensation incubated for 48 hrs by Hoechst 33258 staining based fluorescence microscopic method. Format: functional, cell-based. In a few lines:
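MDA-MB-231 cells were grown 24 h and treated with 8.6, 12.4 or 17.3 μM for 48 h. They were then fixed 10 min, washed three times in PBS and stained 5 min with Hoechst 33258. Nuclear condensation was imaged by fluorescence microscopy (excitation 350 nm, emission 460 nm).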

The subject of data set [9] is L02. Nature of the data set: Cytotoxicity against human LO2 cells assessed as reduction in cell viability at 23.1 to 185 uM incubated for 48 hrs by methylene blue assay. The data set is classed as cell-based. Conditions: l02, 48 h. In short, it runs like this: (§2)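 MDA-MB-231, MCF-7, HepG2 and LNCaP cells were grown in DMEM; HCT-116 and LO-2 in RPMI-1640; all with 10% FBS at 37 °C, 5% CO2. Cells seeded at 1.5 × 10^5 cells/mL and incubated overnight (~12 h), then exposed to 6.2–30.9 μM or 23.1–185.0 μM (final DMSO <0.1%) for 48 h. Read by methylene blue staining; viability = Abs treated/Abs untreated × 100%, triplicate.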

For data set [10], the system named is MCF7. Nature of the data set: Antiproliferative activity against human MCF7 cells assessed as cell viability at 188.7 uM incubated for 48 hrs by methylene blue assay relative to control. Format: functional. As to conditions: MCF7, 48 h, read-out: Activity.
Data set [11] relates to RAW264.7. Nature of the data set: Antiinflammatory activity against LPS-activated mouse RAW264.7 cells assessed as reduction in TNFalpha mRNA expression preincubated with LPS for 24 hrs followed by compound addition and measured after 24 hrs by qRT-PCR analysis. Format: functional, cell-based. In short, it runs like this:
(§3)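 RAW 264.7 cells (DMEM, 10% FBS, 37 °C, 5% CO2) seeded at 1 × 10^5/well and held 4 h. LPS 1.0 μg/mL was added for 24 h, then medium was replaced with test agent (0.8, 1.6, 3.1 μM or 2.3, 4.6, 9.2 μM) for 24 h. TNF-α and IL-6 transcripts were quantified by real-time qPCR against GAPDH. Triplicates, mean ± SD.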

The subject of data set [12] is RAW264.7. Put plainly: Antiinflammatory activity against LPS-activated mouse RAW264.7 cells assessed as reduction in IL6 mRNA expression preincubated with LPS for 24 hrs followed by compound addition and measured after 24 hrs by qRT-PCR analysis. The data set is classed as functional, cell-based. In short, it runs like this:
as §3

Data set [13] has as its system MDA-MB-231. Put plainly: Antiproliferative activity against human MDA-MB-231 cells assessed as reduction in cell viability at 46.3 uM incubated for 48 hrs by methylene blue assay. Format: functional. In short, it runs like this:
as §2

In data set [14] the test system is MCF7. Put plainly: Antiproliferative activity against human MCF7 cells assessed as reduction in cell viability at 46.3 uM incubated for 48 hrs by methylene blue assay relative to control. Format: functional. In short, it runs like this:
as §2

For data set [15], the system named is HepG2. Nature of the data set: Antiproliferative activity against human HepG2 cells reduction in cell viability at 46.3 uM incubated for 48 hrs by methylene blue assay relative to control. The data set is classed as functional. In a few lines: as §2
The test system of data set [16] is LNCaP. Nature of the data set: Antiproliferative activity against human LNCAP cells assessed as reduction in cell viability at 46.3 uM incubated for 48 hrs by methylene blue assay relative to control. The data set is classed as functional. In a few lines: as §2
Data set [17] deals with HCT-116. Put plainly: Antiproliferative activity against human HCT116 cells assessed as reduction in cell viability at 46.3 uM incubated for 48 hrs by methylene blue assay relative to control. Format: functional. In a few lines:
as §2

In data set [18] the test system is MDA-MB-231. Nature of the data set: Induction of cell cycle arrest in human MDA-MB-231 cells assessed as increase in accumulation of cells at G0/G1 phase incubated for 48 hrs by PI/RNase staining based flow cytometric analysis. Format: functional. In a few lines: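 Cells grown 24 h in DMEM/10% FBS at 37 °C, 5% CO2, then exposed 48 h to 8.6, 12.4 or 17.3 μM. Pelleted, fixed in 75% ethanol at −20 °C overnight, stained with PI-containing RNase 15 min in the dark at ambient temperature. About 10 000 cells per well analysed by flow cytometry. Triplicate, mean ± SD.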

Data set [19] relates to RAW264.7. Nature of the data set: Inhibition of nitric oxide production in mouse RAW264.7 cells measured after 24 hrs by griess reagent based assay. The data set is classed as functional, cell-based.

Activity calls are given as the source filed them. The rule behind the calls is not given here.

Consider `C[C@@H]1C[C@H]2[C@@H]3CCC4=CC(=O)C=C[C@]4(C)[C@@]3(F)[C@@H](O)C[C@]2(C)[C@@]1(O)C(=O)CO`, for which the inhibition entry in data set [1] was “Active”.
Regarding `O=c1cc(-c2ccc(O)cc2)oc2cc(O)cc(O)c12` [APIGENIN], the viability at 40 µM in data set [2] was found to be 45%. Also, the Activity entry in data set [3] was “Dose-dependent effect”; in data set [4] it was “Dose-dependent effect”; in data set [8], “Dose-dependent effect”; in [9], “Non-Toxic”; in [11] it was “Dose-dependent effect”; in [12] it was “Dose-dependent effect”. The Activity result in data set [13], in data set [14], in data set [15], in [16] and in [17] was “<=50%” each time. The inhibition entry in [5] and in [19] was “Dose-dependent effect” in each case. Besides, in data set [6], the MNTC at 24 h stood at 9.2 µM. The result in [7] and in [18] was Active. Also, the viability at 188.7 µM in [10] is 20%.
